Source: PMC3288198 (ACS Chemical Biology, 2011)
Where two headings read alike, the source gives them in different places.

What was measured:
HDAC10 = target: T1, HDAC10 (Homo sapiens, UniProt Q969S8); experiment: HDAC deacetylase homogenous fluorescence assay, HDAC10; assay type: biochemical
T1 sequence (Q969S8 1-669): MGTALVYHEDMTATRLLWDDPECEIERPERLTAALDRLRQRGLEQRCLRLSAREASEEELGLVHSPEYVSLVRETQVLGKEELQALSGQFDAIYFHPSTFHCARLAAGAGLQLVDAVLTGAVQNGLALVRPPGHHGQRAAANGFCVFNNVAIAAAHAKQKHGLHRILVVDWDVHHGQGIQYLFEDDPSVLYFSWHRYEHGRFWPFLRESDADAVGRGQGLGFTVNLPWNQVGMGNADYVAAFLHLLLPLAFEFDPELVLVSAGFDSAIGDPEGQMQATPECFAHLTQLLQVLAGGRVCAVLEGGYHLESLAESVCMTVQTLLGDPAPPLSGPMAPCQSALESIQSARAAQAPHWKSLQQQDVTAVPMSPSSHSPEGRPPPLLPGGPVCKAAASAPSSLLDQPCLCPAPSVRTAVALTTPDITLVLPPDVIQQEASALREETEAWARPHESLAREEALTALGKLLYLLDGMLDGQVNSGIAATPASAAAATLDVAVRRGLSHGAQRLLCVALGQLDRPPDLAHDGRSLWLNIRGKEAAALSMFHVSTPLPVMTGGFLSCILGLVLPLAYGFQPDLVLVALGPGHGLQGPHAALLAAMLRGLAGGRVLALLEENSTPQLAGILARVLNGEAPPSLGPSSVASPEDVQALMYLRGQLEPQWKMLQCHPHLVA
Method in brief: (§1)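 Baculovirus-expressed recombinant human enzyme (HDAC3 as HDAC3/N-CoR2 complex) incubated with serially diluted test compound over a 12-point titration. Substrate: acetylated AMC-K(Ac)GL. Deacetylated product cleaved by lysine peptidase to free MCA, read at ex 355/em 460 nm. Data normalised to control plate by plate. IC50 and SD from non-linear regression; Ki via Cheng-Prusoff, Ki = IC50/(1+[S]/Km).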

HDAC9 = HDAC9 (Homo sapiens, UniProt Q9UKV0); experiment: HDAC deacetylase homogenous fluorescence assay, HDAC9; assay type: biochemical
Method in brief: (§2)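 Recombinant human enzyme (HDAC5, 8, 9 baculovirus-expressed) incubated with serially diluted test compound over a 12-point titration. Substrate: trifluoroacetylated AMC-K(TFA)GL. Peptidase development releases MCA, read at ex 355/em 460 nm. Activity normalised to plate controls. IC50 and SD by non-linear regression; Ki by Cheng-Prusoff, Ki = IC50/(1+[S]/Km).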

HDAC11 = target: T2, HDAC11 (Homo sapiens, UniProt Q96DB2); experiment: HDAC deacetylase homogenous fluorescence assay, HDAC11; assay type: biochemical
T2 sequence (Q96DB2 1-347): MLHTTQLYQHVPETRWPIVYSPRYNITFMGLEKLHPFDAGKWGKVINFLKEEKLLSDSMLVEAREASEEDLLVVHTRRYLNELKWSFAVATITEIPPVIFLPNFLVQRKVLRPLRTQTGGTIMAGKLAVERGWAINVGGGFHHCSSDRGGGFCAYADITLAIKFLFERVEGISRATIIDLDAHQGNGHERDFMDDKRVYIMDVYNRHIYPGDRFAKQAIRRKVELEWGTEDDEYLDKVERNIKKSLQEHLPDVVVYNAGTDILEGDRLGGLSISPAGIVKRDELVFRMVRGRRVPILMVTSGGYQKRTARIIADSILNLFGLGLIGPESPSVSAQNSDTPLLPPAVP

HDAC4 = HDAC4 (Homo sapiens, UniProt P56524); experiment: HDAC deacetylase homogenous fluorescence assay, HDAC4; assay type: biochemical
HDAC1 = HDAC1 (Homo sapiens, UniProt Q13547); experiment: HDAC deacetylase homogenous fluorescence assay, HDAC1; assay type: biochemical
Method in brief: as §1

HDAC5 = HDAC5 (Homo sapiens, UniProt Q9UQL6); experiment: HDAC deacetylase homogenous fluorescence assay, HDAC5; assay type: biochemical
Method in brief: as §2

acetylated tubulin = experiment: Western blot of acetylated tubulin in MV4-11 cells; assay type: cell-based, human
Method in brief: (§3)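 MV4-11 cells (10% heat-inactivated FBS, 37°C, 5% CO2) treated with test compound at a range of concentrations. Washed in cold HBSS and lysed 30 min in low-salt Tris pH 7.4 buffer with protease/phosphatase inhibitors and 1 μM TSA, then sonicated. LDS-denatured lysates run on 4–12% gradient gels. Probes: acetyl-H3, acetyl-H4, total H3, acetyl-α-tubulin, tubulin. HRP secondary, ECL read-out.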

ubiquitinated protein = experiment: Western blot of total ubiquitinated protein in MV4-11 cells; assay type: cell-based, human; details: within 3 hr
[1] = tested on: non-proliferating PBMC (no mitogen stimulation); experiment: Viability of resting PBMC; assay type: cell-based, human
[2] = tested on: acetylated histone H3 and H4; experiment: Western blot of acetylated histone H3/H4 in MV4-11 cells; assay type: cell-based, human
Method in brief: as §3

[3] = read-out: HDAC10 IC50, 12 point titration, acetylated substrate
[4] = read-out: HDAC9 IC50, 12 point titration, trifluoroacetylated substrate
[5] = read-out: HDAC9 Ki, converted from IC50 using Cheng-Prusoff equation
[6] = read-out: HDAC11 IC50, 12 point titration, trifluoroacetylated substrate
[7] = read-out: HDAC4 IC50, 12 point titration, trifluoroacetylated substrate
[8] = read-out: HDAC4 Ki, converted from IC50 using Cheng-Prusoff equation
[9] = read-out: HDAC1 IC50, 12 point titration, acetylated substrate
[10] = read-out: HDAC1 Ki, converted from IC50 using Cheng-Prusoff equation
[11] = read-out: HDAC5 IC50, 12 point titration, trifluoroacetylated substrate
[12] = read-out: HDAC5 Ki, converted from IC50 using Cheng-Prusoff equation

Chain of HDAC9 (Q9UKV0 whole entry): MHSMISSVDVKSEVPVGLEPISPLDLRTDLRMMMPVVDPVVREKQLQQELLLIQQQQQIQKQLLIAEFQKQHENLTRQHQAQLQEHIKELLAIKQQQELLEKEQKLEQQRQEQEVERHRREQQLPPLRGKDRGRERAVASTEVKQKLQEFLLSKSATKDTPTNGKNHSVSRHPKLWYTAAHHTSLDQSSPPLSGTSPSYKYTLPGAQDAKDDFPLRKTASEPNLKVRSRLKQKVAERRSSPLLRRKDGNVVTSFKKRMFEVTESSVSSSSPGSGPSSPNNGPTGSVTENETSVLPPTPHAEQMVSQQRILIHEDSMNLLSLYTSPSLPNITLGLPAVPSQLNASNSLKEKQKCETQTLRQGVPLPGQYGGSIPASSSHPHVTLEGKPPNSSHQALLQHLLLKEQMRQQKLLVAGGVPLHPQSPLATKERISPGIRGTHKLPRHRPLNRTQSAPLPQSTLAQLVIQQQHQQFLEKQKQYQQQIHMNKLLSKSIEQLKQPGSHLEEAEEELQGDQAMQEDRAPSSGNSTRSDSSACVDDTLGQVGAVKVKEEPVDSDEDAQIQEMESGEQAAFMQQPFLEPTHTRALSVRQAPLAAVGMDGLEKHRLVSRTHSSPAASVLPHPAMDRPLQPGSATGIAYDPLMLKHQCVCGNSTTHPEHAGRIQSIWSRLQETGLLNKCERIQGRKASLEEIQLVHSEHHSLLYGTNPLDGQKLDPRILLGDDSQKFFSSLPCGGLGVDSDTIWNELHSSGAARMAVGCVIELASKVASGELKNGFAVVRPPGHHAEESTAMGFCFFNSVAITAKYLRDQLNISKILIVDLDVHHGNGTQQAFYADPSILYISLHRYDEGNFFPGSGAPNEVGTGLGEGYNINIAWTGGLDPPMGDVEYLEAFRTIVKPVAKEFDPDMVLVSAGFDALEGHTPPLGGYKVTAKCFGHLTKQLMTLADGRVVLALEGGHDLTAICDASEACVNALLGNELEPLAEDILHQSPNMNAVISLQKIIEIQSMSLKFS
Chain of HDAC4 (P56524 whole entry): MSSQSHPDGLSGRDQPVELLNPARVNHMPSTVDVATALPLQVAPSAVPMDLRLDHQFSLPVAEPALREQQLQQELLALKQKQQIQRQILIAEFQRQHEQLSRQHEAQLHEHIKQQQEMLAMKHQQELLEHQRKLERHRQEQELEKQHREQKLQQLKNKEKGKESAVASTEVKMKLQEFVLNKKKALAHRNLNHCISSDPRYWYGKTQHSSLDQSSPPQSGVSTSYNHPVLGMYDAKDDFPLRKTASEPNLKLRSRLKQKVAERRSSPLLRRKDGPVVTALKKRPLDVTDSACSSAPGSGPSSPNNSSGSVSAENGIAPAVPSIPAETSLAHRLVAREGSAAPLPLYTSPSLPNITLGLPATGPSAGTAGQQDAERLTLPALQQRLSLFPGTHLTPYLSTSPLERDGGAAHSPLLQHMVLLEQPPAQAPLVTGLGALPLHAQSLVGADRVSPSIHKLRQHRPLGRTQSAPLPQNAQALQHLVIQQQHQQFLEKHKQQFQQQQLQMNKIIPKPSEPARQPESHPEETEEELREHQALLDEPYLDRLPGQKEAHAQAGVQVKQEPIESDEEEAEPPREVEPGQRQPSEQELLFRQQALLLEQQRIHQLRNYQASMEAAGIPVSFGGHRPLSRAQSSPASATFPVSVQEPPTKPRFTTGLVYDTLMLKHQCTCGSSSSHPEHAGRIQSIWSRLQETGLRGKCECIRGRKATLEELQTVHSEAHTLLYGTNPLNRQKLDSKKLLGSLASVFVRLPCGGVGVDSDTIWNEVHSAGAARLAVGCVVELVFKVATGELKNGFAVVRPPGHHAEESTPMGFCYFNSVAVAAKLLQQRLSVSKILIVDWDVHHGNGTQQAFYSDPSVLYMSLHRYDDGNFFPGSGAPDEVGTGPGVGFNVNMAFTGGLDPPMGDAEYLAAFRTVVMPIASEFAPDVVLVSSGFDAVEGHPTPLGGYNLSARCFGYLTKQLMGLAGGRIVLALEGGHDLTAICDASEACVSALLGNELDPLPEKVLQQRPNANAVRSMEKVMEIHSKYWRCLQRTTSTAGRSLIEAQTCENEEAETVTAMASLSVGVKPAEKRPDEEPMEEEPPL
Chain of HDAC1 (Q13547 whole entry): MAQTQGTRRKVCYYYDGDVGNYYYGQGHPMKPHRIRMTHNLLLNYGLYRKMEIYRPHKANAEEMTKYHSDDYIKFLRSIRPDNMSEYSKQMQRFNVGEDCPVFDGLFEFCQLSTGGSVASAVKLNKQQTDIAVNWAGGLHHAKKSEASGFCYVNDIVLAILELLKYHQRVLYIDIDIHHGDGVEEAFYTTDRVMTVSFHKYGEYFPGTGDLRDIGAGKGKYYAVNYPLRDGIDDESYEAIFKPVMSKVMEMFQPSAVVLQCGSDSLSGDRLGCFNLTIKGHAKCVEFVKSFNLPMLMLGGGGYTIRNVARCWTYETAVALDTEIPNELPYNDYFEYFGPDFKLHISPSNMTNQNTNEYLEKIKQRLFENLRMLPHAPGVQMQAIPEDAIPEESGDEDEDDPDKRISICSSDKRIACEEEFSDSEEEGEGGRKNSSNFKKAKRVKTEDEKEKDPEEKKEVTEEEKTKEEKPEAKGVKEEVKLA
Chain of HDAC5 (Q9UQL6 whole entry): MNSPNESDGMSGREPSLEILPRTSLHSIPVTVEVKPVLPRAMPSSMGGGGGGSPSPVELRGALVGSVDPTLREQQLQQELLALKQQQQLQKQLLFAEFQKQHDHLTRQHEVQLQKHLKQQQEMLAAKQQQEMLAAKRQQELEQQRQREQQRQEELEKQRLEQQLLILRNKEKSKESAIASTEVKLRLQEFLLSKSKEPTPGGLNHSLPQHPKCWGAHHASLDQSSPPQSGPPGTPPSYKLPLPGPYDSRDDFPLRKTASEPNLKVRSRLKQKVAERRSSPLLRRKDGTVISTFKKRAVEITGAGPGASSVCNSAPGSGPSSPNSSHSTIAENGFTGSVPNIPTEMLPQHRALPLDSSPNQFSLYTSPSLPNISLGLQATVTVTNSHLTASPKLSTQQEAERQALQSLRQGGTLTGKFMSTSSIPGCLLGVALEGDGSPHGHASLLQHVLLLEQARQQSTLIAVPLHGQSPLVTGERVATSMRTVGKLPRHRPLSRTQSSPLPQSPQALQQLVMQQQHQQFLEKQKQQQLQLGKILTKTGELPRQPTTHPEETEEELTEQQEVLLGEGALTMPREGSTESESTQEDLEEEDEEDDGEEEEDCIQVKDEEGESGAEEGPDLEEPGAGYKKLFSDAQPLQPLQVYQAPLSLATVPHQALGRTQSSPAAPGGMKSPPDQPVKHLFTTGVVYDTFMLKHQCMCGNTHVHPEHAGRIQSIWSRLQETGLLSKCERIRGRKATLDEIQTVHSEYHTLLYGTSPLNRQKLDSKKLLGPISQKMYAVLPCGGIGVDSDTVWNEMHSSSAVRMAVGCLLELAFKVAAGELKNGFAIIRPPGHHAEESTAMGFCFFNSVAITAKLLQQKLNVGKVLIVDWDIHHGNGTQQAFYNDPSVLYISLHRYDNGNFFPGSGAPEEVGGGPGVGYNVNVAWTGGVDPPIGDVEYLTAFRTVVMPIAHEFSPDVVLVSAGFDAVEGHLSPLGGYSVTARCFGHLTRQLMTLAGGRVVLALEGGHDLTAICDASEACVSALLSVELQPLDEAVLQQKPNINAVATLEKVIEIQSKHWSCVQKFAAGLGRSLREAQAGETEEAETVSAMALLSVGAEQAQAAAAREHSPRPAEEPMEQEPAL

SMILES	IC50 (HDAC10) [µM]	Ki (HDAC10) [µM]	IC50 (HDAC9) [µM]	IC50 (HDAC11) [µM]	Ki (HDAC11) [µM]	IC50 (HDAC4) [µM]	Ki (HDAC4) [µM]	IC50 (HDAC1) [µM]	IC50 (HDAC5) [µM]	Ki (HDAC5) [µM]	IC50 (HDAC10; [3]) [µM]	IC50 (HDAC9; [4]) [µM]	Ki (HDAC9; [5]) [µM]	IC50 (HDAC11; [6]) [µM]	IC50 (HDAC4; [7]) [µM]	Ki (HDAC4; [8]) [µM]	IC50 (HDAC1; [9]) [µM]	Ki (HDAC1; [10]) [µM]	IC50 (HDAC5; [11]) [µM]	Ki (HDAC5; [12]) [µM]	also measured
O=c1c2ccccc2[se]n1-c1ccccc1 [Ebselen, 2-phenyl-1,2-benzisoselenazol-3(2H)-one]	0.95 ± 0.4	0.42	0.97 ± 0.5	22.5 ± 2.4	4.41	1.2 ± 0.2	0.2	1.5 ± 0.4	0.78 ± 0.1	0.42											Ki (HDAC1): 0.15 µM
O=C1C(SCCO)=C(SCCO)C(=O)c2ccccc21 [NSC-95397, 2,3-bis[(2-Hydroxyethyl)thio]-1,4-naphthoquinone]	14.5 ± 1.5	6.4	4.8 ± 1.4	37.8 ± 1.4	7.41	7.2 ± 2.8	1.23	> 180	3.1 ± 0.2	1.68											induction of acetylated tubulin (acetylated tubulin): induces hyperacetylated tubulin; Ki (HDAC9): 2.04 µM; total ubiquitinated protein level (ubiquitinated protein): increase in total ubiquitinated protein level; effect on resting (non-proliferating) PBMC viability [1]: inactive; effect on resting (non-proliferating) PBMC viability ([1]; listed as NSC): not affected; effect on acetylated histone H3/H4 levels [2]: without an increase in acetylated histone levels
COc1ccc2c(c1)CC[C@@H]1[C@@H]2CC[C@]2(C)[C@@H](NCCCCCCN3C(=O)C=CC3=O)CC[C@@H]12 [U-73122, 1-[6-[[(17beta)-3-methoxyestra-1,3,5([10])-trien-17-yl]amion]hexyl]-1H-pyrrole-2,5-dione]											> 100	29.8 ± 5.6	12.7	> 180	31.2 ± 0.2	5.33	38.4 ± 15.5	4.11	10.5 ± 7.4	5.68	
NC(N)=Nc1ccc2[nH]c3c(c2c1)C[C@@]1(O)[C@H]2Cc4ccc(O)c5c4[C@@]1(CCN2CC1CC1)[C@H]3O5 [GNTI, guanidinyl-naltrindole di-trifluoroacetate]											> 180	12.3 ± 1.7	5.23	> 180	13.4 ± 1.6	2.29	30.2 ± 7.3	3.24	0.7 ± 0.1	0.38	
OC[C@H]1O[C@H]([S-])[C@H](O)[C@@H](O)[C@@H]1O.[Au+] [Aurothioglucose, 1-thio-D-glucopyronaose gold salt]											4.9 ± 1.5	2.8 ± 0.1	1.19	> 180	4.1 ± 2.1	0.7	4.4 ± 1.1	0.47	0.72 ± 0.5	0.39	Ki (HDAC10; read-out: HDAC10 Ki, converted from IC50 using Cheng-Prusoff equation): 2.16 µM
